Experiments:
[1] = target: Phosphatidylinositol 4,5-bisphosphate 3-kinase catalytic subunit beta isoform (Homo sapiens, UniProt P42338); assay: Binding affinity to human wild-type partial length PI3Kbeta (P118 to S1070 residues) expressed in mammalian expression system by kinome scan assay
Procedure, shortened: (§1)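 DNA-tagged kinases competed against immobilized ligand with an 11-point 3-fold serial dilution starting from 30 μM. Kinase bound measured by qPCR of the DNA tags. Kd from standard dose–response curves with the Hill equation (Hill slope −1); mean of duplicate experiments.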

[2] = target: mTORC2 (Homo sapiens, UniProt P42345); assay: Inhibition of mTORC2 in human A2058 cells assessed as reduction in PKB phosphorylation at S473 residues incubated for 1 hr by Western blot analysis; format: cell-based
Procedure, shortened: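 In-cell Western assay. A2058 cells (2 × 10^4/well) grown 24 h at 37 °C, 5% CO2, then exposed 1 h to inhibitor or DMSO. Cells fixed in 4% PFA, blocked, and stained for the phospho-protein with α-tubulin as internal standard; infrared fluorescence read-out. Signals normalized to tubulin and to DMSO controls to derive IC50.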

[3] = target: T1, CYP1A2 (Homo sapiens, UniProt P05177); assay: Substrate activity at recombinant human CYP1A2 expressed in baculovirus infected insect cells assessed as parent compound remaining at 1 uM incubated for 60 mins in absence of NADP+-regenerating system by LC-MS analysis; format: ADME; conditions: read-out: Stability
T1 sequence (P05177 whole entry): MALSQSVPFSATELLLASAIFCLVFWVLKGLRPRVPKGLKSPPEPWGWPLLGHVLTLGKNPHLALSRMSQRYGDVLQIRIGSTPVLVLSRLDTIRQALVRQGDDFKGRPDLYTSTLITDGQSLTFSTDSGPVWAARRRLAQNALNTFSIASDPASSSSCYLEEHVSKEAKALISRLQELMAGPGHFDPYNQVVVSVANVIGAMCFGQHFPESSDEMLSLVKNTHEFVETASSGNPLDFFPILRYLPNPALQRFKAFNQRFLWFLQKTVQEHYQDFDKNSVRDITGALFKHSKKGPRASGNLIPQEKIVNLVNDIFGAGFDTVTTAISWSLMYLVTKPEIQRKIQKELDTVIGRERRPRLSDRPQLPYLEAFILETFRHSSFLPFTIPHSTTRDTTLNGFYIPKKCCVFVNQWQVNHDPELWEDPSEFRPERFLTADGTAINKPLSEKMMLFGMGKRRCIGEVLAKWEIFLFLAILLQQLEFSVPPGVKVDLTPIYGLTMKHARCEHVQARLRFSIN
Procedure, shortened: (§2)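 Baculovirus/insect-cell Supersomes, each expressing a single human CYP, at 25 pmol/mL. Compound at 1 μM (0.25% DMSO), 37 °C, 60 min. Reactions run with a NADP+-regenerating cofactor mix or, as negative control, without cofactors and glucose-6-phosphate dehydrogenase. Stopped with ACN containing internal standard. Duplicates; % remaining from absolute amounts.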

[4] = organism: Homo sapiens; assay: Selectivity ratio of Kd for binding affinity to human wild-type partial length PI3Kalpha (R108 to N1068 residues) expressed in mammalian expression system to Kd for binding affinity to wild-type human partial length mTOR (L1382 to W2549 residues) expressed in mammalian expression system
Procedure, shortened: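 Ratio of Kd values from the DNA-tagged kinase competition binding assay (qPCR read-out, 11-point 3-fold dilution from 30 μM, Hill fit with slope −1, duplicates): PI3Kα Kd divided by mTOR Kd.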

[5] = target: T1, CYP1A2; assay: Substrate activity at recombinant human CYP1A2 expressed in baculovirus infected insect cells assessed as parent compound remaining at 1 uM incubated for 60 mins in presence of NADP+-regenerating system by LC-MS analysis; format: ADME; conditions: read-out: Stability; procedure, shortened: as §2
[6] = AUC (0 to 8 hrs) in Sprague-Dawley rat plasma at 5 mg/kg, po by UHPLC-MS analysis; format: ADME, organism-based; parameters: time < 8 hr, dose 5 mg/kg, route oral
Procedure, shortened: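 Male Sprague Dawley rats (8 weeks old at delivery), single oral dose of 5 mg/kg, formulation at pH 3. Three rats per time point (30 min, 2, 4, 8 h) under isoflurane; heart-puncture blood into lithium-heparin, then brain collected. Plasma and tissue stored at −80 °C. Samples precipitated with acetonitrile containing diazepam internal standard, then LC–MS.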

[7] = organism: Homo sapiens; assay: Selectivity ratio of Ki for inhibition of alexa fluor 647-labeled kinase tracer 314 binding to recombinant human full-length N-terminal His6-tagged p110alpha/p85alpha expressed in baculovirus expression system to Ki for inhibition of alexa fluor 647-labeled kinase tracer 314 binding to recombinant human N-terminal GST-fused mTOR (1360 to 2549 residues) expressed in baculovirus expression system
Procedure, shortened: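 Ratio of Ki values from the TR-FRET tracer 314 displacement assays. p110α: His6-tagged enzyme, biotin anti-His antibody and Eu-streptavidin (2 nM each), tracer at 20 nM, buffer 50 mM HEPES pH 7.5, 10 mM MgCl2, 1 mM EGTA, 0.01% Brij-35. mTOR: GST-mTOR 1360–2549, Eu-anti-GST, tracer 10 nM, HEPES/5 mM MgCl2/EGTA/Pluronic buffer.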

[8] = target: T2, CYP1A1 (Homo sapiens, UniProt P04798); assay: Substrate activity at recombinant human CYP1A1 expressed in baculovirus infected insect cells assessed as parent compound remaining at 1 uM incubated for 60 mins in presence of NADP+-regenerating system by LC-MS analysis; format: ADME; conditions: read-out: Stability; procedure, shortened: as §2
T2 sequence (P04798 whole entry): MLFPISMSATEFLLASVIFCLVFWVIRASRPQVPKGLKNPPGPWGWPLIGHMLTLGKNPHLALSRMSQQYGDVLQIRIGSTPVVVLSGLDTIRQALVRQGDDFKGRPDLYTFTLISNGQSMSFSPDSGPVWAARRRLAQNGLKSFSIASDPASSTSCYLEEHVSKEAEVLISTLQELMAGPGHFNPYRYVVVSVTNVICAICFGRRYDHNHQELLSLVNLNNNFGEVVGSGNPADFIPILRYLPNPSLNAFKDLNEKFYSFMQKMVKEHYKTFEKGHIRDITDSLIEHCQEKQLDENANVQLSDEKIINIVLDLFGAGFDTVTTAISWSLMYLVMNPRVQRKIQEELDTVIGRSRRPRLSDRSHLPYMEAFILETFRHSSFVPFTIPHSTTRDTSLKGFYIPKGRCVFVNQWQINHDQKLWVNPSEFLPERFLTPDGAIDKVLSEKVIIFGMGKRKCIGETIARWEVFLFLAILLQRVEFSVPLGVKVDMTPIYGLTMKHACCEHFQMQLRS

[9] = target: Phosphatidylinositol 4,5-bisphosphate 3-kinase catalytic subunit alpha isoform (Homo sapiens, UniProt P42336); assay: Binding affinity to human wild-type partial length PI3Kalpha (R108 to N1068 residues) expressed in mammalian expression system by kinome scan assay; procedure, shortened: as §1
Phosphatidylinositol 4,5-bisphosphate 3-kinase catalytic subunit alpha isoform, sequence (P42336 whole entry, the tested form may be a part, canonical isoform): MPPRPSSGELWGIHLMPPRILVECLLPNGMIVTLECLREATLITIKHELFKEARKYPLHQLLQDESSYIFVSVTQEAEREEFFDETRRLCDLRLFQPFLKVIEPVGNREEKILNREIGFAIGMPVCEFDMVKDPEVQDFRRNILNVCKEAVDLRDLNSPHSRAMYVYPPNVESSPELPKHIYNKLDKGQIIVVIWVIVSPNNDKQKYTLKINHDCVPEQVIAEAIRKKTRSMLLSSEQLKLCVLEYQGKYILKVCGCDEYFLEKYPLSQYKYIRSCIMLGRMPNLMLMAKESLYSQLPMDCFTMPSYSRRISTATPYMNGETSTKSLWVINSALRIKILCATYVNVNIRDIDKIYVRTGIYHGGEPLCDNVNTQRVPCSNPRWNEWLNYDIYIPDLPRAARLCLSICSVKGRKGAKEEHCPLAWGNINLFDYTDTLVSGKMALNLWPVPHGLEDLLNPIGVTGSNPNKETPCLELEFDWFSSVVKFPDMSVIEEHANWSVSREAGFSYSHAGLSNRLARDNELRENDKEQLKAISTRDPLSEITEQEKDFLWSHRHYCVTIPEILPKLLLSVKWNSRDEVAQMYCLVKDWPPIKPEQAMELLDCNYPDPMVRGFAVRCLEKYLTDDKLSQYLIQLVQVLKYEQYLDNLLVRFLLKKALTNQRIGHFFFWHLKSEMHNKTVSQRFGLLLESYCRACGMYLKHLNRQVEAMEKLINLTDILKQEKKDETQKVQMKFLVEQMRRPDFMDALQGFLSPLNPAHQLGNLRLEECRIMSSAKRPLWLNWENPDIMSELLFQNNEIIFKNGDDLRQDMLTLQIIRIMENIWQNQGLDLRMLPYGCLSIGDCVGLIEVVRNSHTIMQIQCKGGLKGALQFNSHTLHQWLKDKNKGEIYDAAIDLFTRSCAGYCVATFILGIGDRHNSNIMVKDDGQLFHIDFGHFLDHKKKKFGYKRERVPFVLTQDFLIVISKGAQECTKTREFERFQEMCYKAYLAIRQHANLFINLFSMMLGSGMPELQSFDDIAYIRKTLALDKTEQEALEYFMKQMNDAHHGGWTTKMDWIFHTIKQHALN

[10] = Stability in CD-1 mouse hepatocytes assessed as parent compound remaining at 5 uM after 3 hrs by LC-MS analysis; format: ADME, cell-based, Hepatocyte; conditions: read-out: Stability
Procedure, shortened: (§3)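 Cryopreserved hepatocytes in suspension (200 000 cells/well) in Williams medium E with 2 mM L-glutamine and 25 mM HEPES. Test item at a final 5 μM (0.5% DMSO). Sampled at 0, 15, 60, 90 and 180 min. Precipitated with ACN, then LC–MS. Controls: 7-ethoxycoumarin and hepatocyte-free medium; n = 2.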

[11] = Stability in Sprague-Dawley rat hepatocytes assessed as parent compound remaining at 5 uM after 3 hrs by LC-MS analysis; format: ADME, cell-based, Hepatocyte; conditions: read-out: Stability; procedure, shortened: as §3

Phosphatidylinositol 4,5-bisphosphate 3-kinase catalytic subunit beta isoform, sequence (P42338 whole entry, the tested form may be a part, canonical isoform): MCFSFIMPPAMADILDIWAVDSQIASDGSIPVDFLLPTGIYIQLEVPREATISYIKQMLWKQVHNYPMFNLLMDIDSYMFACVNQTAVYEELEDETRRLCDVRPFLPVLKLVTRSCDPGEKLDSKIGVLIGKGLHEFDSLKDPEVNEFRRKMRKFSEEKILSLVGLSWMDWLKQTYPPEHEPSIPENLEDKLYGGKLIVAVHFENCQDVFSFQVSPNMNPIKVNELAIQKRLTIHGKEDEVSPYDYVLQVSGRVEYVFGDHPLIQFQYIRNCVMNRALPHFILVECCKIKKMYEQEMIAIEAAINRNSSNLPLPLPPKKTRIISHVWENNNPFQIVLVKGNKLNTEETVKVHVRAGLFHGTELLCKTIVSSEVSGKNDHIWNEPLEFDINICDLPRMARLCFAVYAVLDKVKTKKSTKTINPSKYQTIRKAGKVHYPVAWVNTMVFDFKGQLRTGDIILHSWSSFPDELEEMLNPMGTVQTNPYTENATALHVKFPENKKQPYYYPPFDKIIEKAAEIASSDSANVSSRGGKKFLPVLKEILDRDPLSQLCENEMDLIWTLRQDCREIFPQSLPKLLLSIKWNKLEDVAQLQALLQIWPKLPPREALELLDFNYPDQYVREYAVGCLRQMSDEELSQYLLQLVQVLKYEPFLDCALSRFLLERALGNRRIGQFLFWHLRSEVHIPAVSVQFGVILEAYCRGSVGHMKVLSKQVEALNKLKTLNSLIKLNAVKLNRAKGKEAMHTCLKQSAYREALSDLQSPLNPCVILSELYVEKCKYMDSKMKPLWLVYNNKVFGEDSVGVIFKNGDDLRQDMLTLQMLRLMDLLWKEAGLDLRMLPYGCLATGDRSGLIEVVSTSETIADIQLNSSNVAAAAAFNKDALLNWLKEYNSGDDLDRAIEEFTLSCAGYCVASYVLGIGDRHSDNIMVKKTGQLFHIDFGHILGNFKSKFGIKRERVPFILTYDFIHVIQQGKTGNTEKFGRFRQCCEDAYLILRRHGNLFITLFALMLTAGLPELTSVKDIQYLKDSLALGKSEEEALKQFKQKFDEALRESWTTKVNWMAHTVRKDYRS

Row | SMILES | Kd [1] [nM] | IC50 [2] [nM] | remaining at 1 h, 1 µM [3] [%] | Selectivity ratio [4] | remaining at 1 h, 1 µM [5] [%] | AUC(0-t) at 8 h [6] [ng·h/mL] | Ratio Ki [7] | remaining at 1 h, 1 µM [8] [%] | Kd [9] [nM] | remaining at 3 h, 5 µM [10] [%] | remaining at 3 h, 5 µM [11] [%]
1 | C[C@@H]1COCCN1c1nc(-c2cnc(N)cn2)nc2c1C[C@@H]1COCCN21 | 7500 | 94 | 91 | 457 | 92 | 5730 | 212 | 77 | 1600 | – | –
2 | C[C@@H]1COCCN1c1nc(-c2cnc(N)nc2)nc2c1C[C@@H]1COCCN21 | 1400 | 77 | 91 | 8.6 | 73 | – | 214 | 51 | 120 | 81.2 | 93.6
3 | C[C@@H]1COCCN1c1nc(-c2ccc(N)nc2)nc2c1C[C@@H]1COCCN21 | 4100 | 133 | 94 | 17.9 | – | – | 165 | – | 610 | – | –
